Measurements: PubChem BioAssay AID624324 (Broad Institute, 2012)
Activity calls are given as the source filed them.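 Rule for the calls: active = fitted AC50 at or under twice the sample's top valid tested dose, with viability loss; inconclusive = flat curve with 30 to 70% viability loss, or poor fit; inactive = the rest, including shifts toward viability gain.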

Test system: not listed separately
Test: A375 melanoma cell viability loss, dose response, counter-screen for MITF inhibitor project, CellTiter-Glo luminescence, dry powder, set 3 (AID 624324)
Details: A375 melanoma viability, CellTiter-Glo ATP luminescence, 24 h; at 35 µM (top of the series)
Procedure, shortened: (§1)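 assay system = A375 melanoma cells, MITF-independent | quantity = 3000 A375 cells seeded per well | incubation = 24 h exposure at 37 °C, 5 min detection at RT | measured by = ATP luminescence, CellTiter-Glo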

Row | Structure (SMILES) | activity change, negative = viability loss
1 | CN1CCN(C2=C(NS(=O)(=O)c3ccc(Br)cc3)C(=O)c3ccccc3C2=O)CC1 | 1% (inactive)
2 | NC1=C(c2ccccc2)C(=O)c2ccccc2C1=O | -6.89% (inactive)
3 | O=C1C(NS(=O)(=O)c2ccc(Br)cc2)=C(N2CCN(c3ccccc3)CC2)C(=O)c2ccccc21 | 0.602% (inactive)
4 | COc1ccc(C2=C(NC(=O)c3ccc(OC)cc3-c3cccc(OC)c3)C(=O)c3ccccc3C2=O)cc1 | 4.86% (inactive)
5 | O=C(NC1=C(N2CCN(c3ccccc3)CC2)C(=O)c2ccccc2C1=O)c1ccccc1 | -7.51% (inactive)
6 | C=CCNC1=C(NCC=C)C(=O)c2ccccc2C1=O | 1.61% (inactive)
7 | NC1=C(c2ccc(OC(F)(F)F)cc2)C(=O)c2ccccc2C1=O | -5.51% (inactive)
8 | C=CCNC1=C(NCCCN2CCOCC2)C(=O)c2ccccc2C1=O | 1.84% (inactive)
9 | CN1CCN(C2=C(NS(=O)(=O)c3cccs3)C(=O)c3ccccc3C2=O)CC1 | 12.4% (inactive)

Test system: A375 melanoma viability, CellTiter-Glo ATP luminescence, 24 h
Test: as above
Details: not given
Procedure, shortened: as §1

Row | Structure (SMILES) | AC50
10 | O=C(NC1=C(c2ccc(OC(F)(F)F)cc2)C(=O)c2ccccc2C1=O)c1ccco1 | 28 µM
11 | CC(=O)NC1=C(c2cccc(Cl)c2)C(=O)c2ccccc2C1=O | 9.51 µM
12 | O=C(CNc1cccc2ccccc12)N/N=C/c1ccc([N+](=O)[O-])o1 | > 70 µM (inactive)
13 | O=C1C(NS(=O)(=O)c2cccs2)=C(N2CCCCC2)C(=O)c2ccccc21 | > 70 µM (inactive)
14 | O=C1C(Nc2ccccc2)=C(NS(=O)(=O)c2ccccc2[N+](=O)[O-])C(=O)c2ccccc21 | > 70 µM (inactive)
15 | O=C1C(Nc2ccccc2)=C(N2CCSCC2)C(=O)c2ccccc21 | > 70 µM (inactive)
16 | CN1CCN(C2=C(NC(=O)c3ccc(Br)cc3)C(=O)c3ccccc3C2=O)CC1 | 15.2 µM
17 | COc1ccc(C2=C(NC(=O)c3cccc(Cl)c3)C(=O)c3ccccc3C2=O)cc1 | 16.8 µM
18 | O=C1C(NS(=O)(=O)c2cccs2)=C(N2CCOCC2)C(=O)c2ccccc21 | > 70 µM (inactive)
19 | O=C(NC1=C(c2ccccc2)C(=O)c2ccccc2C1=O)c1ccccc1 | 27.9 µM
20 | O=C(NC1=C(c2ccccc2)C(=O)c2ccccc2C1=O)c1ccc(Br)cc1 | 26.4 µM
21 | CCN1CCN(C2=C(NC(=O)c3ccc(Br)cc3)C(=O)c3ccccc3C2=O)CC1 | 18.4 µM
22 | C=CCNC1=C(NCCCN(CC)CC)C(=O)c2ccccc2C1=O | 22 µM
23 | O=C(NC1=C(N2CCCCC2)C(=O)c2ccccc2C1=O)c1ccc(Br)cc1 | > 70 µM (inactive)
24 | Cc1ccc(C(=O)NC2=C(c3ccccc3)C(=O)c3ccccc3C2=O)o1 | 16 µM
25 | C=CCNC1=C(N2CCN(C)CC2)C(=O)c2ccccc2C1=O | 20.9 µM
26 | O=C1C(NS(=O)(=O)c2ccc(Br)s2)=C(N2CCOCC2)C(=O)c2ccccc21 | > 70 µM (inactive)
27 | CC(=O)N(C)C1=C(N2CCCCC2)C(=O)c2ccccc2C1=O | 29.1 µM
28 | O=C1C(Nc2ccccc2)=C(N2CCOCC2)C(=O)c2ccccc21 | > 70 µM (inactive)
29 | O=C1C(NS(=O)(=O)c2ccccc2)=C(N2CCCCC2)C(=O)c2ccccc21 | > 70 µM (inactive)
30 | NC1=CC(=O)c2ccccc2C1=O | > 70 µM (inactive)

Row | Structure (SMILES) | AC50
31 | O=C1C(Nc2ccccc2)=C(N2CCN(c3ccccc3)CC2)C(=O)c2ccccc21 | > 70 µM (inactive)
32 | O=C1C(NS(=O)(=O)c2ccc(Br)cc2)=C(c2ccc(OC(F)(F)F)cc2)C(=O)c2ccccc21 | > 70 µM (inactive)
33 | CCN(CC)CCCCNC1=C(Nc2ccccc2)C(=O)c2ccccc2C1=O | > 70 µM (inactive)
34 | Cc1ccc(C(=O)NC2=C(c3ccc(OC(F)(F)F)cc3)C(=O)c3ccccc3C2=O)o1 | 30.4 µM
35 | CC1CCN(CC(CS(=O)(=O)c2ccc([N+](=O)[O-])cc2)N2CCC(C)CC2)CC1 (configuration not stated) | > 70 µM (inactive)
36 | CN1CCN(C2=C(NC(=O)c3ccccc3)C(=O)c3ccccc3C2=O)CC1 | 13.6 µM
37 | NC1=C(NC(=O)c2ccccc2)C(=O)c2ccccc2C1=O | > 70 µM (inactive)
38 | CN1CCN(C2=C(NS(=O)(=O)c3ccc(Br)s3)C(=O)c3ccccc3C2=O)CC1 | > 70 µM (inactive)
39 | CCN(CC)CCCNC1=C(N(C)C(C)=O)C(=O)c2ccccc2C1=O | 6.19 µM
40 | CC(=O)N(C)C1=C(N2CCOCC2)C(=O)c2ccccc2C1=O | 32.9 µM
41 | COc1ccc(C2=C(NC(=O)c3ccccc3OC)C(=O)c3ccccc3C2=O)cc1 | 25.5 µM
42 | O=C1C(NS(=O)(=O)c2ccc(Br)s2)=C(N2CCCCC2)C(=O)c2ccccc21 | > 70 µM (inactive)
43 | COc1cccc(-c2cc(C(=O)NC3=C(Cl)C(=O)c4ccccc4C3=O)ccc2OC)c1 | > 70 µM (inactive)
44 | O=C(NC1=C(N2CCCCC2)C(=O)c2ccccc2C1=O)c1ccccc1 | > 70 µM (inactive)
45 | COc1ccc(C(=O)NC2=C(c3ccc(OC(F)(F)F)cc3)C(=O)c3ccccc3C2=O)cc1 | 32.2 µM
46 | O=C(NC1=C(c2ccc(OC(F)(F)F)cc2)C(=O)c2ccccc2C1=O)c1ccccc1F | 36.6 µM
47 | O=C1C(NS(=O)(=O)c2ccc(Br)s2)=C(N2CCSCC2)C(=O)c2ccccc21 | > 70 µM (inactive)
48 | O=C(NC1=C(c2ccccc2)C(=O)c2ccccc2C1=O)c1ccco1 | 13.8 µM
49 | COC1=C(NS(=O)(=O)c2ccccc2)C(=O)c2ccccc2C1=O | > 70 µM (inactive)
50 | O=C1C(NS(=O)(=O)c2ccc(Br)cc2)=C(N2CCCCC2)C(=O)c2ccccc21 | > 70 µM (inactive)
51 | O=C1C(NS(=O)(=O)c2ccccc2)=C(N2CCOCC2)C(=O)c2ccccc21 | 13.8 µM

Row | Structure (SMILES) | AC50
52 | CC(=O)NC1=C(c2ccccc2)C(=O)c2ccccc2C1=O | 12.1 µM
53 | CCN1CCN(C2=C(NS(=O)(=O)c3cccs3)C(=O)c3ccccc3C2=O)CC1 | > 70 µM (inactive)
54 | COc1ccc(C(=O)NC2=C(c3ccccc3)C(=O)c3ccccc3C2=O)cc1 | 24.8 µM
55 | C=CCNC1=C(N(C)C(C)=O)C(=O)c2ccccc2C1=O | 9.29 µM
56 | Cc1nc2ccccc2n1/N=C/c1ccc([N+](=O)[O-])s1 | > 70 µM (inactive)
57 | C=CCNC1=C(NS(=O)(=O)c2cccs2)C(=O)c2ccccc2C1=O | > 70 µM (inactive)
58 | O=C(NC1=C(c2ccc(OC(F)(F)F)cc2)C(=O)c2ccccc2C1=O)c1ccccc1 | 23.6 µM
59 | COc1ccc(C2=C(NC(=O)c3ccccc3Cl)C(=O)c3ccccc3C2=O)cc1 | 12.2 µM
60 | CN1CCN(C2=C(Nc3ccccc3)C(=O)c3ccccc3C2=O)CC1 | 27.2 µM
61 | O=C1C(NS(=O)(=O)c2ccc(Br)cc2)=C(c2ccccc2)C(=O)c2ccccc21 | > 70 µM (inactive)
62 | O=C(NC1=C(Cl)C(=O)c2ccccc2C1=O)c1ccccc1 | 29.9 µM
63 | O=C1C=C(Nc2ccccc2)C(=O)c2ccccc21 | 13.9 µM
64 | COc1ccc(C2=C(NC(=O)c3cccc(OC)c3)C(=O)c3ccccc3C2=O)cc1 | 27.2 µM
65 | C=CCNC1=C(N2CCCCC2)C(=O)c2ccccc2C1=O | 19.6 µM
66 | O=C(NC1=C(N2CCOCC2)C(=O)c2ccccc2C1=O)c1ccccc1 | 26.9 µM
67 | CCN1CCN(C2=C(N(C)C(C)=O)C(=O)c3ccccc3C2=O)CC1 | 15.2 µM
68 | O=C1C(NCCCN2CCOCC2)=C(Nc2ccccc2)C(=O)c2ccccc21 | > 70 µM (inactive)
69 | C=CCNC1=C(NS(=O)(=O)c2ccc(Br)cc2)C(=O)c2ccccc2C1=O | > 70 µM (inactive)
70 | C[C@@H](NC1=C(Nc2ccccc2)C(=O)c2ccccc2C1=O)c1ccccc1 | > 70 µM (inactive)
71 | CC(=O)NC1=C(c2ccc3c(c2)oc2ccccc23)C(=O)c2ccccc2C1=O | 24.7 µM
72 | C=CCNC1=C(N2CCSCC2)C(=O)c2ccccc2C1=O | 11.3 µM

Row | Structure (SMILES) | AC50
73 | C=CCNC1=C(NC(=O)c2ccccc2)C(=O)c2ccccc2C1=O | > 70 µM (inactive)
74 | CCN1CCN(C2=C(NS(=O)(=O)c3ccc(Br)cc3)C(=O)c3ccccc3C2=O)CC1 | > 70 µM (inactive)
75 | CC(=O)NC1=C(c2ccc(Cl)cc2)C(=O)c2ccccc2C1=O | 10.4 µM
76 | C=CCNC1=C(N2CCN(CC)CC2)C(=O)c2ccccc2C1=O | 15.7 µM
77 | C=CCNC1=C(Cl)C(=O)c2ccccc2C1=O | > 70 µM (inactive)
78 | CCN1CCN(C2=C(NS(=O)(=O)c3ccc(Br)s3)C(=O)c3ccccc3C2=O)CC1 | > 70 µM (inactive)
79 | O=C1C(NS(=O)(=O)c2ccc(Br)cc2)=C(N2CCSCC2)C(=O)c2ccccc21 | > 70 µM (inactive)
80 | C=CCNC1=C(Nc2ccccc2)C(=O)c2ccccc2C1=O | > 70 µM (inactive)
81 | COc1ccc(C2=C(NC(=O)c3ccc(Cl)cc3)C(=O)c3ccccc3C2=O)cc1 | 27.7 µM
82 | C=CCNC1=C(NCCN(CC)CC)C(=O)c2ccccc2C1=O | 35.2 µM
83 | COc1cccc(C2=C(NC(=O)c3ccccc3)C(=O)c3ccccc3C2=O)c1 | 16.2 µM
84 | COc1ccc(C2=C(N)C(=O)c3ccccc3C2=O)cc1 | > 70 µM (inactive)
85 | CCN(CC)CCNC1=C(Nc2ccccc2)C(=O)c2ccccc2C1=O | > 70 µM (inactive)
86 | O=C1C(NS(=O)(=O)c2ccc(Br)cc2)=C(N2CCOCC2)C(=O)c2ccccc21 | > 70 µM (inactive)
87 | O=C(NC1=C(N2CCSCC2)C(=O)c2ccccc2C1=O)c1ccc(Br)cc1 | > 70 µM (inactive)
88 | COc1ccc(C(=O)NC2=C(c3ccc(OC)cc3)C(=O)c3ccccc3C2=O)cc1 | 14.9 µM
89 | CC(=O)N(C)C1=C(N2CCN(C)CC2)C(=O)c2ccccc2C1=O | 15.6 µM
90 | C=CCNC1=C(N2CCOCC2)C(=O)c2ccccc2C1=O | 22.8 µM
91 | CCN1CCN(C2=C(NC(=O)c3ccccc3)C(=O)c3ccccc3C2=O)CC1 | 25 µM
92 | COc1ccc(C2=C(NC(C)=O)C(=O)c3ccccc3C2=O)cc1 | 13.3 µM
